Data: ChEMBL document CHEMBL3763128, “Synthesis and antibacterial evaluation of novel 4″-glycyl linked quinolyl-azithromycins with potent activity against macrolide-resistant pathogens” (2016)
Converted amounts (≈) assume the structure as drawn.

Experiments:
Assay type in all cases: functional
Streptococcus pyogenes [1] = assay: Antibacterial activity against efflux mediated macrolide resistant Streptococcus pyogenes by agar microdilution method
Procedure, shortened: (§1)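 Agar microdilution per NCCLS guidelines; MIC reported in μg/mL; differences treated as significant only when more than a factor of 2 (one dilution) apart.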

Haemophilus influenzae = assay: Antibacterial activity against Haemophilus influenzae by agar microdilution method
Procedure, shortened: (§2)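 MIC by agar microdilution following NCCLS guidelines. Values in μg/mL. Only differences of more than one twofold dilution were treated as significant. Ery-S denotes erythromycin-susceptible strains.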

Moraxella catarrhalis = assay: Antibacterial activity against Moraxella catarrhalis by agar microdilution method; procedure, shortened: as §2
Staphylococcus aureus [2] = assay: Antibacterial activity against erythromycin-susceptible Staphylococcus aureus by agar microdilution method; procedure, shortened: as §2
Staphylococcus aureus [3] = assay: Antibacterial activity against inducibly macrolide-lincosamide-streptogramin B resistant Staphylococcus aureus by agar microdilution method; procedure, shortened: as §1
Staphylococcus aureus [4] = assay: Antibacterial activity against constitutive macrolide-lincosamide-streptogramin B resistant Staphylococcus aureus by agar microdilution method; procedure, shortened: as §1
Staphylococcus aureus [5] = assay: Antibacterial activity against efflux mediated macrolide resistant Staphylococcus aureus by agar microdilution method; procedure, shortened: as §1
Streptococcus pneumoniae [6] = assay: Antibacterial activity against erythromycin-susceptible Streptococcus pneumoniae by agar microdilution method; procedure, shortened: as §2
Streptococcus pneumoniae [7] = assay: Antibacterial activity against constitutive macrolide-lincosamide-streptogramin B resistant Streptococcus pneumoniae by agar microdilution method; procedure, shortened: as §1
Streptococcus pneumoniae [8] = assay: Antibacterial activity against efflux mediated macrolide resistant Streptococcus pneumoniae by agar microdilution method; procedure, shortened: as §1
Streptococcus pyogenes [9] = assay: Antibacterial activity against erythromycin-susceptible Streptococcus pyogenes by agar microdilution method; procedure, shortened: as §2
Streptococcus pyogenes [10] = assay: Antibacterial activity against inducibly macrolide-lincosamide-streptogramin B resistant Streptococcus pyogenes by agar microdilution method; procedure, shortened: as §1
Streptococcus pyogenes [11] = assay: Antibacterial activity against constitutive macrolide-lincosamide-streptogramin B resistant Streptococcus pyogenes by agar microdilution method; procedure, shortened: as §1

Row | Compound | MIC (Streptococcus pyogenes [1]) [µg/mL] | MIC (Haemophilus influenzae) [µg/mL] | MIC (Moraxella catarrhalis) [µg/mL] | MIC (Staphylococcus aureus [2]) [µg/mL] | MIC (Staphylococcus aureus [3]) [µg/mL] | MIC (Staphylococcus aureus [4]) [µg/mL] | MIC (Staphylococcus aureus [5]) [µg/mL] | MIC (Streptococcus pneumoniae [6]) [µg/mL] | MIC (Streptococcus pneumoniae [7]) [µg/mL] | MIC (Streptococcus pneumoniae [8]) [µg/mL] | MIC (Streptococcus pyogenes [9]) [µg/mL] | MIC (Streptococcus pyogenes [10]) [µg/mL] | MIC (Streptococcus pyogenes [11]) [µg/mL]
1 | CCC1OC(=O)[C@H](C)[C@@H](O[C@H]2C[C@@](C)(OC)[C@@H](OC(=O)CNCCCNCCOCCOCCNc3cc4c(cc3F)c(=O)c(C(=O)O)cn4C3CC3)[C@H](C)O2)C(C)[C@@H](O[C@@H]2O[C@H](C)C[C@H](N(C)C)[C@H]2O)[C@](C)(O)C[C@@H](C)CN(C)[C@H](C)[C@@H](O)[C@]1(C)O (single isomer, unassigned) | 1 (≈ 0.807 µM) | 4 (≈ 3.23 µM) | 2 (≈ 1.61 µM) | ≤ 0.125 | 4 (≈ 3.23 µM) | > 64 | 2 (≈ 1.61 µM) | ≤ 0.125 | 2 (≈ 1.61 µM) | 1 (≈ 0.807 µM) | ≤ 0.125 | 0.5 (≈ 0.403 µM) | 4 (≈ 3.23 µM)
2 | CCC1OC(=O)[C@H](C)[C@@H](O[C@H]2C[C@@](C)(OC)[C@@H](OC(=O)CNCCCNCCOCCNc3cc4c(=O)c(C(=O)O)cn(C5CC5)c4cc3Cl)[C@H](C)O2)C(C)[C@@H](O[C@@H]2O[C@H](C)C[C@H](N(C)C)[C@H]2O)[C@](C)(O)C[C@@H](C)CN(C)[C@H](C)[C@@H](O)[C@]1(C)O (single isomer, unassigned) | 0.5 (≈ 0.413 µM) | 2 (≈ 1.65 µM) | 0.25 (≈ 0.206 µM) | ≤ 0.125 | 0.5 (≈ 0.413 µM) | > 64 | 0.5 (≈ 0.413 µM) | ≤ 0.125 | 0.25 (≈ 0.206 µM) | 0.25 (≈ 0.206 µM) | ≤ 0.125 | 0.25 (≈ 0.206 µM) | 1 (≈ 0.825 µM)
3 | CCC1OC(=O)[C@H](C)[C@@H](O[C@H]2C[C@@](C)(OC)[C@@H](OC(=O)CNCCCNCCOCCNc3cc4c(cc3F)c(=O)c(C(=O)O)cn4C3CC3)[C@H](C)O2)C(C)[C@@H](O[C@@H]2O[C@H](C)C[C@H](N(C)C)[C@H]2O)[C@](C)(O)C[C@@H](C)CN(C)[C@H](C)[C@@H](O)[C@]1(C)O (single isomer, unassigned) | 2 (≈ 1.67 µM) | 2 (≈ 1.67 µM) | 1 (≈ 0.836 µM) | 0.25 (≈ 0.209 µM) | 2 (≈ 1.67 µM) | > 64 | 1 (≈ 0.836 µM) | ≤ 0.125 | 2 (≈ 1.67 µM) | 0.25 (≈ 0.209 µM) | ≤ 0.125 | 0.5 (≈ 0.418 µM) | 4 (≈ 3.35 µM)
4 | CC[C@H]1OC(=O)[C@@H](C)[C@H](O[C@@H]2C[C@](C)(OC)[C@H](OC(=O)CNC(=O)CCNCCOCCOCCNc3cc4c(=O)c(C(=O)O)cn(C5CC5)c4cc3Cl)[C@@H](C)O2)[C@H](C)[C@H](O[C@H]2O[C@@H](C)C[C@@H](N(C)C)[C@@H]2O)[C@@](C)(O)C[C@H](C)CN(C)[C@@H](C)[C@H](O)[C@@]1(C)O (stereo in doubt) | 2 (≈ 1.57 µM) | 4 (≈ 3.15 µM) | 1 (≈ 0.787 µM) | ≤ 0.125 | 4 (≈ 3.15 µM) | > 64 | 0.5 (≈ 0.394 µM) | ≤ 0.125 | 4 (≈ 3.15 µM) | 1 (≈ 0.787 µM) | ≤ 0.125 | 1 (≈ 0.787 µM) | 8 (≈ 6.3 µM)
5 | CC[C@H]1OC(=O)[C@@H](C)[C@H](O[C@@H]2C[C@](C)(OC)[C@H](OC(=O)CNCCCNCCOCCOCCNc3cc4c(=O)c(C(=O)O)cn(C5CC5)c4cc3Cl)[C@@H](C)O2)[C@H](C)[C@H](O[C@H]2O[C@@H](C)C[C@@H](N(C)C)[C@@H]2O)[C@@](C)(O)C[C@H](C)CN(C)[C@@H](C)[C@H](O)[C@@]1(C)O (stereo in doubt) | 1 (≈ 0.796 µM) | 2 (≈ 1.59 µM) | 0.5 (≈ 0.398 µM) | ≤ 0.125 | 1 (≈ 0.796 µM) | > 64 | 1 (≈ 0.796 µM) | ≤ 0.125 | 1 (≈ 0.796 µM) | 0.5 (≈ 0.398 µM) | ≤ 0.125 | 0.25 (≈ 0.199 µM) | 2 (≈ 1.59 µM)
6 | CC[C@H]1OC(=O)[C@@H](C)[C@H](O[C@@H]2C[C@](C)(OC)[C@H](OC(=O)CNC(=O)CCNCCNc3cc4c(=O)c(C(=O)O)cn(C5CC5)c4cc3Cl)[C@@H](C)O2)[C@H](C)[C@H](O[C@H]2O[C@@H](C)C[C@@H](N(C)C)[C@@H]2O)[C@@](C)(O)C[C@H](C)CN(C)[C@@H](C)[C@H](O)[C@@]1(C)O (stereo in doubt) | 0.25 (≈ 0.212 µM) | 0.5 (≈ 0.423 µM) | 0.125 (≈ 0.106 µM) | ≤ 0.125 | 1 (≈ 0.846 µM) | > 64 | 0.5 (≈ 0.423 µM) | ≤ 0.125 | 0.5 (≈ 0.423 µM) | 0.25 (≈ 0.212 µM) | ≤ 0.125 | 0.25 (≈ 0.212 µM) | 0.5 (≈ 0.423 µM)
